The record followed here is ChEMBL document CHEMBL3804769, “Antibacterial Diamines Targeting Bacterial Membranes” (J Med Chem, 2016).

≈ marks a conversion by molar mass, not a printed value. Calls of active or inactive are those of the source. The rule behind the calls is not given here.

The subject of series [1] is Staphylococcus aureus. Description: Antibacterial activity against Staphylococcus aureus RN4220 ATCC 35556 incubated overnight by microbroth dilution method. It counts as functional. A digest of the protocol:
(§1)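 Bacteria grown in LB medium. CLSI microbroth dilution in 96-well plates, overnight at 37 °C without shaking. MIC99 taken as the lowest concentration giving complete growth inhibition. Three independent determinations, reported as mean ± SD.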
Background: Dilution methods test growth across graded concentrations, often in twofold steps.

Series [2] concerns Pseudomonas aeruginosa. Kind of series: Antibacterial activity against Pseudomonas aeruginosa PAO1 ATCC 47085 incubated overnight by microbroth dilution method. It is filed as functional. In a few lines: as §1
The test system of the next series is Escherichia coli. Description: Antibacterial activity against Escherichia coli ANS1 incubated overnight by microbroth dilution method. It counts as functional. In a few lines: as §1
In series [3] the test system is Pseudomonas aeruginosa. Kind of series: Antibacterial activity against Pseudomonas aeruginosa PAO1 ATCC 47085 assessed as increase in outer membrane permeability at 4 times MIC99 by fluorescent probe 1-N-phenylnaphthylamine based fluorescence assay. It is filed as functional, organism-based. A digest of the protocol:
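P. aeruginosa PAO1 from a culture at OD600 ~0.5, washed and resuspended in 5 mM HEPES pH 7.2. NPN added to 10 μM final and sodium azide to 10 mM final, then 30 min at room temperature in darkness. Compound added at 4× or 1× MIC99 and NPN fluorescence recorded continuously (ex 350/em 420 nm). Gentamicin at 4× MIC99 as positive control. Three independent experiments.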

Series [4] deals with Caenorhabditis elegans. Description: Toxicity in Caenorhabditis elegans N2 assessed as effect on viable eggs production treated at high concentration. It counts as organism-based. The conditions noted are these: in vivo. In a few lines: (§2)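 C. elegans N2 kept on NGM agar at 22 °C. Compound mixed into molten NGM agar at 64 μg/mL. L4 adults, L1 juveniles and synchronized eggs transferred onto test plates and held at 22 °C for 96 h. Death, development and egg production checked every 12 h.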

Series [5] relates to Caenorhabditis elegans. Description: Toxicity in juvenile L1 stage of Caenorhabditis elegans N2 assessed as nematode death at 64 ug/ml incubated for 96 hrs measured every 12 hrs. It counts as organism-based. The settings on record: in vivo. A digest of the protocol: as §2
Series [6] deals with Staphylococcus aureus. Kind of series: Bactericidal activity against Staphylococcus aureus RN4220 ATCC 35556 assessed as reduction in bacterial burden. It is filed as functional, organism-based. A digest of the protocol:
(§3)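 Overnight LB cultures of RN4220 or PAO1 washed and resuspended in PBS, then diluted 100-fold into LB (exponential phase) or 1% PBS (stationary phase). Compound added at 4× MIC99, and cultures shaken at 200 rpm at 37 °C. Viable counts taken by dilution plating on LB agar at 0, 2, 4 and 6 h.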

Series [7] has as its system Pseudomonas aeruginosa. Kind of series: Bactericidal activity against Pseudomonas aeruginosa PAO1 ATCC 47085 assessed as reduction in bacterial burden. It is filed as functional, organism-based. In a few lines: as §3
Series [8] has as its system Pseudomonas aeruginosa. Description: Antibiofilm activity against Pseudomonas aeruginosa PAO1 ATCC 47085 at < 1024 ug/ml after 24 hrs by crystal violet staining-based spectrophotometry. It counts as functional, organism-based. In a few lines: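 PAO1 grown 2 h in LB at 37 °C with shaking, then diluted 1:1000 in 10% LB-PBS to 3 × 10⁵ CFU/mL and mixed with serially diluted compound. Biofilms grown on peg lids 24 h at 37 °C, static. Pegs washed, stained with 0.1% crystal violet for 15 min, dye eluted in 95% ethanol and read at 600 nm. Control was 10% LB-PBS.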

Series [9] has as its system Staphylococcus aureus. Description: Bactericidal activity against Staphylococcus aureus RN4220 ATCC 35556 in exponential-phase assessed as reduction in bacterial burden at 4 times MIC99 after 2 to 6 hrs by time-kill assay. It is filed as functional, organism-based. In a few lines:
(§4)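 Overnight cultures washed and resuspended in PBS, then diluted 100-fold into LB (exponential-phase model) or into 1% PBS (stationary-phase model). Test agent added at 4× MIC99. Incubated at 37 °C with shaking at 200 rpm. CFU counted on LB agar at 0, 2, 4 and 6 h.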

The test system of series [10] is Staphylococcus aureus. Kind of series: Bactericidal activity against Staphylococcus aureus RN4220 ATCC 35556 in stationary-phase assessed as reduction in bacterial burden at 4 times MIC99 after 2 to 6 hrs by time-kill assay. It counts as functional, organism-based. In a few lines:
as §4

Series [11] relates to Pseudomonas aeruginosa. Kind of series: Bactericidal activity against Pseudomonas aeruginosa PAO1 ATCC 47085 in exponential-phase assessed as reduction in bacterial burden at 4 times MIC99 upto 6 hrs by time-kill assay. It counts as functional. In a few lines: as §4
Series [12] has as its system Pseudomonas aeruginosa. Kind of series: Bactericidal activity against Pseudomonas aeruginosa PAO1 ATCC 47085 in stationary-phase assessed as reduction in bacterial burden at 4 times MIC99 after 4 hrs by time-kill assay. It counts as functional, organism-based. In a few lines: as §4
Series [13] has as its system Staphylococcus aureus. Description: Bactericidal activity against Staphylococcus aureus RN4220 ATCC 35556 in stationary-phase assessed as reduction in bacterial burden at 4 times MIC99 after 4 hrs by time-kill assay. It is filed as functional. In a few lines: as §3
Series [14] has as its system Pseudomonas aeruginosa. Description: Antibiofilm activity against Pseudomonas aeruginosa PAO1 ATCC 47085 after 24 hrs by crystal violet staining-based spectrophotometry. It counts as functional, organism-based. In a few lines:
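PAO1 grown 2 h in LB at 37 °C with shaking, then diluted 1:1000 in 10% LB-PBS to 3 × 10⁵ CFU/mL. Inoculum mixed with serially diluted compound under pegged lids and incubated 24 h at 37 °C static. Peg biofilms washed, stained 15 min with 0.1% crystal violet, and dye eluted in 95% ethanol and read at 600 nm.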

The MIC99 is an inhibitory concentration at the 99% level, which refers to growth in some studies and to a panel of isolates in others. For `O=C(NCCCCCCCCCCCCNC(=O)NCC(c1ccccc1)c1ccccc1)NCC(c1ccccc1)c1ccccc1`, the MIC99 with Staphylococcus aureus [1], in the series on Pseudomonas aeruginosa [2] and in the series on Escherichia coli was over 256 µg/mL throughout.
With `Cl.Cl.O=C(NCCCNCCCCCNCCCNC(=O)NCCC(c1ccccc1)c1ccccc1)NCCC(c1ccccc1)c1ccccc1`, the MIC99 against Staphylococcus aureus [1] is 13.3 µg/mL; against Pseudomonas aeruginosa [2], 26.7 µg/mL; with Escherichia coli, 6 µg/mL.
The matching figures for `O=C(NCCCNCCCCNCCCNC(=O)NCC(c1ccccc1)c1ccccc1)NCC(c1ccccc1)c1ccccc1`: 11.3 µg/mL (≈ 17.4 µM), 18.6 µg/mL (≈ 28.7 µM) and 4.4 µg/mL (≈ 6.78 µM).
For GENTAMICIN [listing 1 of 2 here], the result in the series on Pseudomonas aeruginosa [3] was Active.
Consider `O=c1[nH]cc(F)c(=O)[nH]1` [FLUOROURACIL], for which the Activity entry with Caenorhabditis elegans [4] and with Caenorhabditis elegans [5] was “Toxic” in each case.
As to `O=[N+]([O-])c1ccc(O)c([N+](=O)[O-])c1`, the result in the series on Staphylococcus aureus [6] and with Pseudomonas aeruginosa [7] was Active.
As to `Cl.Cl.O=C(NCCCNCCCCCNCCCNC(=O)NCc1ccccc1)NCc1ccccc1`, the MIC99 was 107 µg/mL against Staphylococcus aureus [1], 213 µg/mL in the series on Pseudomonas aeruginosa [2] and 64 µg/mL in the series with Escherichia coli.
The matching figures for `S=C(NCCCNCCCCNCCCNC(=S)NCCC(c1ccccc1)c1ccccc1)NCCC(c1ccccc1)c1ccccc1`: 4.9 µg/mL (≈ 6.91 µM), 29.2 µg/mL (≈ 41.2 µM) and 10.4 µg/mL (≈ 14.7 µM).
On to GENTAMICIN [listing 2 of 2 here], for which the Activity result with Caenorhabditis elegans [4] and in the series on Caenorhabditis elegans [5] was “Toxic” in each case.
Turning to `Cl.Cl.O=C(NCCCNCCCCCNCCCNC(=O)NC(c1ccccc1)c1ccccc1)NC(c1ccccc1)c1ccccc1`, the figures for the MIC99 against Staphylococcus aureus [1], in the series on Pseudomonas aeruginosa [2] and against Escherichia coli were 10.7 µg/mL, 13.3 µg/mL and 6 µg/mL, respectively.
`Cl.Cl.S=C(NCCCNCCCCCNCCCNC(=S)NCc1ccccc1)NCc1ccccc1`: the MIC99 stood at 32 µg/mL in the series with Staphylococcus aureus [1], 256 µg/mL against Pseudomonas aeruginosa [2] and 32 µg/mL against Escherichia coli.
As for `NC[C@H]1O[C@H](O[C@H]2[C@H](O)[C@@H](O[C@H]3O[C@H](CO)[C@@H](O)[C@H](N)[C@H]3O)[C@H](N)C[C@@H]2N)[C@H](O)[C@@H](O)[C@@H]1O` [KANAMYCIN], the MIC99 in the series on Staphylococcus aureus [1] came to 8 µg/mL (≈ 16.5 µM); against Pseudomonas aeruginosa [2], 32 µg/mL (≈ 66 µM); in the series with Escherichia coli, 8 µg/mL (≈ 16.5 µM). The outcome in the series on Pseudomonas aeruginosa [8], in the series on Staphylococcus aureus [10], in the series with Pseudomonas aeruginosa [11] and with Pseudomonas aeruginosa [12] was inactive. Moreover, the result in the series with Staphylococcus aureus [9] was Active.
Turning to `CCn1cc(C(=O)O)c(=O)c2cc(F)c(N3CCNCC3)cc21` [NORFLOXACIN], the MIC99 came to 0.5 µg/mL (≈ 1.57 µM) in the series with Staphylococcus aureus [1], 0.5 µg/mL (≈ 1.57 µM) with Pseudomonas aeruginosa [2] and 0.25 µg/mL (≈ 0.783 µM) in the series with Escherichia coli. For the same compound, the outcome in the series on Staphylococcus aureus [9] and with Pseudomonas aeruginosa [14] was Active. The outcome with Staphylococcus aureus [10] was inactive. The Activity in the series with Staphylococcus aureus [13] was 2 deltalog10CFU/ml; in the series with Pseudomonas aeruginosa [11], 4 deltalog10CFU/ml.
In the case of `CC1(C)S[C@@H]2[C@H](NC(=O)[C@H](N)c3ccccc3)C(=O)N2[C@H]1C(=O)O` [AMPICILLIN], the results for the MIC99 against Staphylococcus aureus [1] and with Pseudomonas aeruginosa [2] were 0.125 µg/mL (≈ 0.358 µM) and 128 µg/mL (≈ 366 µM), respectively. Also, in the series on Staphylococcus aureus [9], the outcome was Active. Besides, the result in the series on Staphylococcus aureus [10], in the series on Pseudomonas aeruginosa [11] and in the series on Pseudomonas aeruginosa [12] was inactive.
Take `CN(C)[C@@H]1C(O)=C(C(N)=O)C(=O)[C@@]2(O)C(O)=C3C(=O)c4c(O)cccc4[C@@](C)(O)[C@H]3C[C@@H]12`: in the series on Pseudomonas aeruginosa [14], the outcome was Active.
As for `Cl.Cl.S=C(NCCCNCCCCCNCCCNC(=S)NCCC(c1ccccc1)c1ccccc1)NCCC(c1ccccc1)c1ccccc1`, the MIC99 against Staphylococcus aureus [1] was determined as 9.3 µg/mL; with Pseudomonas aeruginosa [2], 32 µg/mL; with Escherichia coli, 10 µg/mL.
As to `Cl.Cl.S=C(NCCCNCCCCCNCCCNC(=S)NC(c1ccccc1)c1ccccc1)NC(c1ccccc1)c1ccccc1`, the MIC99 against Staphylococcus aureus [1] turned out to be 6.7 µg/mL; against Pseudomonas aeruginosa [2], 13.3 µg/mL; with Escherichia coli, 6 µg/mL.
The like results for `NCCCNCCCCNCCCN` [SPERMINE] were, in that order, over 512 µg/mL, over 512 µg/mL and over 512 µg/mL.
The like results for `O=C(NCCCCCCCCCCCNC(=O)NCCC(c1ccccc1)c1ccccc1)NCCC(c1ccccc1)c1ccccc1` were, in that order, over 256 µg/mL, over 256 µg/mL and over 256 µg/mL.
The like results for `NCCCCNCCCN` [SPERMIDINE] were, in that order, over 512 µg/mL, over 512 µg/mL and over 512 µg/mL.
Turning to `S=C(NCCCNCCCCNCCCNC(=S)NC(c1ccccc1)c1ccccc1)NC(c1ccccc1)c1ccccc1`, the values for the MIC99 in the series with Staphylococcus aureus [1], in the series with Pseudomonas aeruginosa [2] and in the series on Escherichia coli were 3.8 µg/mL (≈ 5.82 µM), 10.4 µg/mL (≈ 15.9 µM) and 6.2 µg/mL (≈ 9.49 µM), respectively.
Consider `Cl.Cl.O=C(NCCCNCCCCCNCCCNC(=O)NCC(c1ccccc1)c1ccccc1)NCC(c1ccccc1)c1ccccc1`, for which the MIC99 is 18.7 µg/mL against Staphylococcus aureus [1], 26.7 µg/mL with Pseudomonas aeruginosa [2] and 4 µg/mL against Escherichia coli.
The matching figures for `S=C(NCCCCCCCCCCCCNC(=S)NC(c1ccccc1)c1ccccc1)NC(c1ccccc1)c1ccccc1`: over 256 µg/mL, over 256 µg/mL and over 256 µg/mL.
`Cl.Cl.O=C(NCCCNCCCCCNCCCNC(=O)Nc1ccccc1)Nc1ccccc1`: the MIC99 in the series on Staphylococcus aureus [1], in the series on Pseudomonas aeruginosa [2] and in the series on Escherichia coli was over 256 µg/mL in each case.
As to COLISTIN, the MIC99 with Staphylococcus aureus [1] is over 16 µg/mL; against Pseudomonas aeruginosa [2], under 0.125 µg/mL. The result in the series on Staphylococcus aureus [6] and in the series on Pseudomonas aeruginosa [7] was Active.
For `O=C(NCCCCCCCCCCCCNC(=O)NC(c1ccccc1)c1ccccc1)NC(c1ccccc1)c1ccccc1`, the MIC99 against Staphylococcus aureus [1], against Pseudomonas aeruginosa [2] and against Escherichia coli was over 256 µg/mL each time.
